Test results taken from ChEMBL document CHEMBL1142105, “Bioactive metabolites from the Caribbean sponge Aka coralliphagum” (J Nat Prod, 2007).
In brackets after ≈: the same amount, converted by molar mass.

Assays:
[1] = DPPH radical scavenging activity at 40 umol/L relative to control; assay type: functional
Summary of the method: (§1)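 Samples in EtOH (1000 µL at 200 or 40 µM) were mixed with 250 µL of 1 mM DPPH stock and 750 µL EtOH, then held at RT in the dark for 30 min. Absorbance was read at 517 nm. Scavenging % = 100 − (A sample × 100/A control).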

[2] = DPPH radical scavenging activity at 200 umol/L relative to control; assay type: functional; summary of the method: as §1
Pseudomonas aeruginosa = assay: Antimicrobial activity against Pseudomonas aeruginosa at 20 ug by agar diffusion test; assay type: functional; conditions: read-out: IZ
Summary of the method: (§2)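 Agar diffusion on 6 mm paper disks loaded with 20 µL of a 1 mg/mL methanol solution (20 µg). Bacteria from the HZI collection were grown on standard media and seeded into agar medium at a final OD of 0.01. Plates were incubated at 30 °C, and inhibition zone diameter (mm) was read after 1 and 2 days.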

Wickerhamomyces anomalus = assay: Antimicrobial activity against Hansenula anomala at 20 ug by agar diffusion test; assay type: functional; conditions: read-out: IZ
Summary of the method: (§3)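 Yeasts from the HZI collection were seeded into agar medium at a final OD of 0.1. Paper disks (6 mm) carried 20 µg of compound, applied as 20 µL of 1 mg/mL in MeOH. Plates were kept at 30 °C, and inhibition zone diameters (mm) were measured at days 1 and 2.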

[3] = system: Globisporangium debaryanum; assay: Antimicrobial activity against Pythium debaryanum at 20 ug by agar diffusion test; assay type: functional; conditions: read-out: IZ
Summary of the method: (§4)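 Fungal spores were rinsed from well-grown Petri dishes with 10 mL sterile water, and 1 mL of the suspension was mixed into 100 mL molten agar. Disks (6 mm) with 20 µg compound (20 µL, 1 mg/mL in methanol) were placed on the agar. Plates were incubated at 30 °C, and zone diameter (mm) was scored after 1 and 2 days.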

Botrytis cinerea = assay: Antimicrobial activity against Botrytis cinerea at 20 ug by agar diffusion test; assay type: functional; conditions: read-out: IZ; summary of the method: as §4
Staphylococcus aureus = assay: Antimicrobial activity against Staphylococcus aureus at 20 ug by agar diffusion test; assay type: functional; conditions: read-out: IZ; summary of the method: as §2
Escherichia coli = assay: Antimicrobial activity against Escherichia coli tolC at 20 ug by agar diffusion test; assay type: functional; conditions: read-out: IZ; summary of the method: as §2
Micrococcus luteus = assay: Antimicrobial activity against Micrococcus luteus at 20 ug by agar diffusion test; assay type: functional; conditions: read-out: IZ; summary of the method: as §2
Aspergillus fumigatus = assay: Antimicrobial activity against Aspergillus fumigatus at 20 ug by agar diffusion test; assay type: functional; conditions: read-out: IZ; summary of the method: as §4
Candida albicans = assay: Antimicrobial activity against Candida albicans at 20 ug by agar diffusion test; assay type: functional; conditions: read-out: IZ; summary of the method: as §3
Saccharomyces cerevisiae = assay: Antimicrobial activity against Saccharomyces cerevisiae at 20 ug by agar diffusion test; assay type: functional; conditions: read-out: IZ; summary of the method: as §3
Mycolicibacterium phlei = assay: Antimicrobial activity against Mycobacterium phlei at 20 ug by agar diffusion test; assay type: functional; conditions: read-out: IZ; summary of the method: as §2
L929 = assay: Cytotoxicity against mouse L929 cells by MTT assay; assay type: cell-based
Summary of the method: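 L929 mouse fibroblasts (DSMZ) were grown in high-glucose DME with 10% fetal calf serum at 37 °C and 10% CO2. Cell suspension (120 µL at 50 000/mL) was added to 60 µL of serial compound dilutions in microtiter plates. Growth was determined by MTT after 5 days, with concentrations expressed in µg/mL.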

Klebsiella pneumoniae = assay: Antimicrobial activity against Klebsiella pneumoniae at 20 ug by agar diffusion test; assay type: functional; conditions: read-out: IZ; summary of the method: as §2

O=C1O[C@H]([C@@H](O)CO)C(O)=C1O
Activity [1]: 27%
Activity [2]: 95.3%

C[C@H]1CCC2C(C)(C)CCC[C@]2(C)/C1=C/c1cc(O)c(O)c(/C=N/CCS(=O)(=O)O)c1OS(=O)(=O)O (some centres undefined) [SIPHONODICTYAL B1]
zone of inhibition at 20 µg/disc (Pseudomonas aeruginosa): 0 mm
Activity [1]: 23.5%
zone of inhibition at 20 µg/disc (Wickerhamomyces anomalus): 0 mm
zone of inhibition at 20 µg/disc [3]: 0 mm
zone of inhibition at 20 µg/disc (Botrytis cinerea): 13 mm
zone of inhibition at 20 µg/disc (Staphylococcus aureus): 12 mm
zone of inhibition at 20 µg/disc (Escherichia coli): 0 mm
zone of inhibition at 20 µg/disc (Micrococcus luteus): 0 mm
zone of inhibition at 20 µg/disc (Aspergillus fumigatus): 0 mm
zone of inhibition at 20 µg/disc (Candida albicans): 0 mm
Activity [2]: 80.8%
zone of inhibition at 20 µg/disc (Saccharomyces cerevisiae): 0 mm
zone of inhibition at 20 µg/disc (Mycolicibacterium phlei): 0 mm
Activity (L929): 10 µg/mL
zone of inhibition at 20 µg/disc (Klebsiella pneumoniae): 0 mm

C[C@H]1CCC2C(C)(C)CCC[C@]2(C)/C1=C/c1cc(O)c(O)c(C=O)c1OS(=O)(=O)O (some centres undefined) [SIPHONODICTYAL B2]
zone of inhibition at 20 µg/disc (Pseudomonas aeruginosa): 0 mm
Activity [1]: 25.3%
zone of inhibition at 20 µg/disc [3]: 0 mm
zone of inhibition at 20 µg/disc (Botrytis cinerea): 15 mm
zone of inhibition at 20 µg/disc (Staphylococcus aureus): 13 mm
zone of inhibition at 20 µg/disc (Escherichia coli): 0 mm
zone of inhibition at 20 µg/disc (Micrococcus luteus): 0 mm
zone of inhibition at 20 µg/disc (Aspergillus fumigatus): 0 mm
zone of inhibition at 20 µg/disc (Candida albicans): 0 mm
Activity [2]: 88.8%
zone of inhibition at 20 µg/disc (Saccharomyces cerevisiae): 0 mm
zone of inhibition at 20 µg/disc (Mycolicibacterium phlei): 0 mm
IC50 (L929): 6 µg/mL (≈ 13.7 µM)
zone of inhibition at 20 µg/disc (Klebsiella pneumoniae): 0 mm

C[C@H]1CCC2C(C)(C)CCC[C@]2(C)/C1=C/c1cc(OS(=O)(=O)O)c(O)c(C=O)c1OS(=O)(=O)O (some centres undefined) [SIPHONODICTYAL B3]
zone of inhibition at 20 µg/disc (Pseudomonas aeruginosa): 0 mm
zone of inhibition at 20 µg/disc (Wickerhamomyces anomalus): 0 mm
zone of inhibition at 20 µg/disc [3]: 0 mm
zone of inhibition at 20 µg/disc (Botrytis cinerea): 0 mm
zone of inhibition at 20 µg/disc (Staphylococcus aureus): 0 mm
zone of inhibition at 20 µg/disc (Escherichia coli): 0 mm
zone of inhibition at 20 µg/disc (Micrococcus luteus): 0 mm
zone of inhibition at 20 µg/disc (Aspergillus fumigatus): 0 mm
zone of inhibition at 20 µg/disc (Candida albicans): 0 mm
zone of inhibition at 20 µg/disc (Saccharomyces cerevisiae): 0 mm
zone of inhibition at 20 µg/disc (Mycolicibacterium phlei): 0 mm
Activity (L929): > 40 µg/mL
zone of inhibition at 20 µg/disc (Klebsiella pneumoniae): 0 mm

C[C@H]1CCC2C(C)(C)CCC[C@]2(C)/C1=C/c1cc(O)c(O)c(C=O)c1O (some centres undefined) [SIPHONODICTYAL B]
zone of inhibition at 20 µg/disc (Staphylococcus aureus): 12 mm
zone of inhibition at 20 µg/disc (Escherichia coli): 9 mm
zone of inhibition at 20 µg/disc (Aspergillus fumigatus): 15 mm
zone of inhibition at 20 µg/disc (Saccharomyces cerevisiae): 0 mm
Activity (L929): 0.2 µg/mL

C=C1CCCC2[C@](C)(Cc3cc(C=O)cc(O)c3OS(=O)(=O)O)[C@@H](C)CC[C@]12C (some centres undefined) [SIPHONODICTYAL G]
zone of inhibition at 20 µg/disc (Pseudomonas aeruginosa): 0 mm
Activity [1]: 5.9%
zone of inhibition at 20 µg/disc (Wickerhamomyces anomalus): 0 mm
zone of inhibition at 20 µg/disc [3]: 0 mm
zone of inhibition at 20 µg/disc (Botrytis cinerea): 0 mm
zone of inhibition at 20 µg/disc (Staphylococcus aureus): 0 mm
zone of inhibition at 20 µg/disc (Escherichia coli): 0 mm
zone of inhibition at 20 µg/disc (Micrococcus luteus): 0 mm
zone of inhibition at 20 µg/disc (Aspergillus fumigatus): 0 mm
zone of inhibition at 20 µg/disc (Candida albicans): 0 mm
Activity [2]: 32.2%
zone of inhibition at 20 µg/disc (Saccharomyces cerevisiae): 0 mm
zone of inhibition at 20 µg/disc (Mycolicibacterium phlei): 0 mm
Activity (L929): 10 µg/mL
zone of inhibition at 20 µg/disc (Klebsiella pneumoniae): 0 mm

C=C1CCCC2[C@](C)(Cc3cc(CO)cc(O)c3OS(=O)(=O)O)[C@@H](C)CC[C@]12C (some centres undefined) [SIPHONODICTYOL G]
zone of inhibition at 20 µg/disc (Pseudomonas aeruginosa): 0 mm
Activity [1]: 2.6%
zone of inhibition at 20 µg/disc (Wickerhamomyces anomalus): 0 mm
zone of inhibition at 20 µg/disc [3]: 0 mm
zone of inhibition at 20 µg/disc (Botrytis cinerea): 15 mm
zone of inhibition at 20 µg/disc (Staphylococcus aureus): 0 mm
zone of inhibition at 20 µg/disc (Escherichia coli): 0 mm
zone of inhibition at 20 µg/disc (Micrococcus luteus): 0 mm
zone of inhibition at 20 µg/disc (Aspergillus fumigatus): 0 mm
zone of inhibition at 20 µg/disc (Candida albicans): 0 mm
Activity [2]: 39.8%
zone of inhibition at 20 µg/disc (Saccharomyces cerevisiae): 0 mm
zone of inhibition at 20 µg/disc (Mycolicibacterium phlei): 0 mm
Activity (L929): > 40 µg/mL
zone of inhibition at 20 µg/disc (Klebsiella pneumoniae): 0 mm
